Here are results for ten compounds from ChEMBL document CHEMBL1132458, “Potent and selective inhibition of varicella-zoster virus (VZV) by nucleoside analogues with an unusual bicyclic base” (J Med Chem, 1999).

The term EC50 denotes the concentration giving half of the maximal effect. What is called IC50 is the concentration that gives 50% inhibition.

Assay [1] relates to Human alphaherpesvirus 3. The assay is described as follows: Compound was evaluated for the inhibition of VZV (TK-) thymidine kinase-deficient strain 07. In kind it is functional, organism-based. In outline:
(§1)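 Confluent human embryonic lung (HEL) fibroblasts were infected with 20 PFU per well of virus for 1–2 h, and then residual virus was removed. Cells were then kept in MEM with 2% inactivated FCS, 1% L-glutamine and 0.3% sodium bicarbonate, plus serial compound concentrations. Plaques were scored after 5 days. EC50 is the concentration cutting plaque formation by 50% versus untreated control.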

In assay [2] the test system is HEL. The assay can be described thus: Compound was evaluated for the cytotoxicity against HEL cells. In kind it is functional. Particulars: Homo sapiens.
The subject of assay [3] is Human alphaherpesvirus 3. The assay can be described thus: Compound was evaluated for the inhibition of VZV strains of YS. In kind it is functional, organism-based.
Assay [4] concerns Human alphaherpesvirus 3. The assay is described as follows: Compound was evaluated for the inhibition of VZV strains of OKA. In kind it is functional, organism-based.
The subject of assay [5] is Human alphaherpesvirus 3. The assay is described as follows: Compound was evaluated for the inhibition of VZV (TK-) thymidine kinase-deficient strain YS-R. In kind it is functional, organism-based. An outline of the steps:
as §1

Assay [6] concerns HEL. The assay can be described thus: Compound was evaluated for the cytotoxicity against HEL cells. Particulars: Homo sapiens.
Assay [7] relates to Human alphaherpesvirus 3. The assay is described as follows: Compound was evaluated for the inhibition of VZV (TK-) thymidine kinases Strain YS-R. It is filed as functional, organism-based.
Assay [8] relates to Human alphaherpesvirus 3. The assay can be described thus: Compound was evaluated for the inhibition of VZV (TK-) thymidine kinases Strain 07. It is filed as functional, organism-based.

As for `CCCCCc1cc2cn([C@H]3C[C@H](O)[C@@H](CO)O3)c(=O)nc2o1`, the EC50 was greater than 50 µM in the assay on Human alphaherpesvirus 3 [1], 4.6 µM in the assay with Human alphaherpesvirus 3 [3], 3 µM in the assay on Human alphaherpesvirus 3 [4] and greater than 50 µM in the assay on Human alphaherpesvirus 3 [5]. This compound also showed an MCC in the assay with HEL [2] greater than 50 µM. For the same compound, the IC50 with HEL [6] is greater than 50 µM.

For `CCCCCCCCCCCCc1cc2cn([C@H]3C[C@H](O)[C@@H](CO)O3)c(=O)nc2o1`, in the assay on HEL [2], the MCC was 50 µM. Further, the EC50 in the assay with Human alphaherpesvirus 3 [3] was 1.1 µM; in the assay on Human alphaherpesvirus 3 [4] it was 1.3 µM; with Human alphaherpesvirus 3 [7] it was greater than 20 µM; with Human alphaherpesvirus 3 [8], greater than 50 µM. Moreover, in the assay on HEL [6], the IC50 was greater than 200 µM.

`CCCCCCCc1cc2cn([C@H]3C[C@H](O)[C@@H](CO)O3)c(=O)nc2o1`: the MCC in the assay on HEL [2] was greater than 50 µM. The EC50 in the assay with Human alphaherpesvirus 3 [3] was 0.39 µM; in the assay with Human alphaherpesvirus 3 [4], 0.17 µM; in the assay on Human alphaherpesvirus 3 [7], greater than 50 µM; in the assay with Human alphaherpesvirus 3 [8], greater than 50 µM. The compound also registered an IC50 in the assay with HEL [6] greater than 50 µM.

With `CCCCCCCCCCc1cc2cn([C@H]3C[C@H](O)[C@@H](CO)O3)c(=O)nc2o1`, in the assay on HEL [2], the MCC is greater than 50 µM. Further, the EC50 with Human alphaherpesvirus 3 [3] is 0.008 µM; in the assay with Human alphaherpesvirus 3 [4], 0.015 µM; with Human alphaherpesvirus 3 [7], greater than 50 µM; with Human alphaherpesvirus 3 [8] it was greater than 50 µM. In the assay on HEL [6], this compound yielded an IC50 greater than 50 µM.

On to `O=c1[nH]c(=O)n([C@H]2C[C@H](O)[C@@H](CO)O2)cc1/C=C/Br` [BRIVUDINE], for which, in the assay on HEL [2], the MCC was greater than 150 µM. In addition, the EC50 in the assay with Human alphaherpesvirus 3 [3] was 0.006 µM; in the assay with Human alphaherpesvirus 3 [4] it was 0.003 µM; in the assay on Human alphaherpesvirus 3 [7] it was greater than 300 µM; in the assay on Human alphaherpesvirus 3 [8] it was 144 µM. Besides, the IC50 in the assay on HEL [6] was greater than 400 µM.

`Nc1nc2c(ncn2COCCO)c(=O)[nH]1` [ACYCLOVIR] showed an MCC with HEL [2] greater than 200 µM. In the assay on HEL [6], this compound yielded an IC50 greater than 200 µM.

Consider `CCCCCCCCCc1cc2cn([C@H]3C[C@H](O)[C@@H](CO)O3)c(=O)nc2o1`, for which the MCC with HEL [2] is greater than 200 µM. Moreover, the EC50 in the assay on Human alphaherpesvirus 3 [3] is 0.02 µM; in the assay with Human alphaherpesvirus 3 [4], 0.02 µM; in the assay on Human alphaherpesvirus 3 [7] it was greater than 200 µM; with Human alphaherpesvirus 3 [8], greater than 200 µM. In addition, the IC50 in the assay with HEL [6] was greater than 200 µM.

On to `CCCCCCc1cc2cn([C@H]3C[C@H](O)[C@@H](CO)O3)c(=O)nc2o1`, for which the EC50 with Human alphaherpesvirus 3 [1] is greater than 50 µM; in the assay with Human alphaherpesvirus 3 [3], 2.8 µM; in the assay on Human alphaherpesvirus 3 [4], 1.3 µM; in the assay with Human alphaherpesvirus 3 [5] it was greater than 50 µM. Moreover, the MCC with HEL [2] is 200 µM. The compound also registered an IC50 in the assay with HEL [6] greater than 200 µM.

`CCCCCCCCc1cc2cn([C@H]3C[C@H](O)[C@@H](CO)O3)c(=O)nc2o1`: the MCC in the assay on HEL [2] is greater than 50 µM. Moreover, the EC50 in the assay with Human alphaherpesvirus 3 [3] is 0.024 µM; with Human alphaherpesvirus 3 [4], 0.008 µM; in the assay on Human alphaherpesvirus 3 [7], greater than 50 µM; in the assay on Human alphaherpesvirus 3 [8], greater than 50 µM. The IC50 with HEL [6] is greater than 50 µM.

In the assay with HEL [2], `CCCCCCCCCCCc1cc2cn([C@H]3C[C@H](O)[C@@H](CO)O3)c(=O)nc2o1` yielded an MCC of 200 µM. For the same compound, the EC50 was 0.5 µM in the assay on Human alphaherpesvirus 3 [3], 0.5 µM with Human alphaherpesvirus 3 [4], greater than 50 µM in the assay on Human alphaherpesvirus 3 [7] and greater than 50 µM in the assay on Human alphaherpesvirus 3 [8]. The same compound had an IC50 in the assay on HEL [6] greater than 200 µM.
